The values below come from ChEMBL document CHEMBL1811876 (J Med Chem, 2011).

Molecules are shown by their SMILES. Activity calls are given as the source filed them.

The nature of data set [1]: (§1) Upregulation of Cdt1 expression in human CL1-5 cells at 0.01 ug/mL by RT-PCR analysis after 24 to 48 hrs by Western blot. It is filed as functional, cell-based. An outline of the steps: (§2)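 CL1-5 cells were exposed to the test agent for 24 and 48 h. Cdt1 and CDC6 protein levels were then assessed by Western blot.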
Data set [2] is described as follows: Upregulation of CDC6 expression in human CL1-5 cells by cDNA microarray. It is filed as functional, cell-based. The settings on record: TDE = time-dependent effect.
Data set [3] is described as follows: as §1. It is filed as functional, cell-based. The method in brief: as §2
This is another data set of the same source.

Another data set concerns DU-145. In words: Anticancer activity against human DU145 cells after 72 hrs by sulforhodamine B assay. The following applies: DU-145, 72 h. The data set is classed as functional. For orientation: In SRB staining, fixed cells bind dye roughly in proportion to their protein.
Data set [4] in a line: Upregulation of Cdt1 expression in human CL1-5 cells at 0.01 ug/mL by RT-PCR analysis after 24 to 48 hrs. It is filed as functional, cell-based.
Data set [5] in a line: Upregulation of CDC6 expression in human CL1-5 cells at 0.01 ug/mL by RT-PCR analysis after 24 to 48 hrs. The data set is classed as functional, cell-based.
Another data set has as its system A549. As to the kind of experiment: Anticancer activity against human A549 cells after 72 hrs by sulforhodamine B assay. The data set is classed as functional. The settings on record: A549, 72 h.
A further data set has as its system KB. As to the kind of experiment: Anticancer activity against human KB cells after 72 hrs by sulforhodamine B assay. The data set is classed as functional.
Data set [6] in a line: Upregulation of CDT1 expression in human CL1-5 cells by cDNA microarray. The data set is classed as functional, cell-based.
A short description of data set [7]: Anticancer activity against human KBVIN cells after 72 hrs by sulforhodamine B assay. The data set is classed as functional.
A short description of data set [8]: Toxicity against athymic nude mouse xenografted with human HT-29 cells assessed as mortality at 20 mg/kg, iv qd measured on day 12. It is filed as organism-based. On the set-up: dose 20 mg/kg, route intravenous. The following applies: in vivo, read-out: Activity. An outline of the steps:
(§3)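 Male athymic nude mice carrying human HT-29 colorectal adenocarcinoma xenografts, with a vehicle-treated control group. Dosing was 20 mg/kg given either i.v. once daily (qd) to the end of the study or i.v./i.p. twice daily (bid) to the end. Read-outs were median time to endpoint (TTE), maximum group body weight loss and treatment-related deaths. Significance threshold was P < 0.05.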
A general note: A xenograft is tissue or cells of one species grown in another, often human tumour cells in immunodeficient mice.

Data set [9] can be described thus: Toxicity against athymic nude mouse xenografted with human HT-29 cells assessed as mortality at 20 mg/kg, iv bid measured on day 19. The data set is classed as organism-based. The settings on record: in vivo, read-out: Activity. On the set-up: dose 20 mg/kg, route intravenous. An outline of the steps: as §3
Another data set deals with HCT-8. In words: Anticancer activity against human HCT8 cells after 72 hrs by sulforhodamine B assay. The data set is classed as functional. The following applies: HCT-8, 72 h.
The next data set relates to HUVEC. As to the kind of experiment: Toxicity against HUVEC. The settings on record: human. The data set is classed as cell-based.
The test system of data set [10] is HT-29. As to the kind of experiment: Anticancer activity against human HT-29 cells xenografted in athymic nude mouse assessed as median time to end point at 20 mg/kg, iv qd for 29 days. It is filed as functional. The method in brief:
as §3

In data set [11] the test system is HT-29. In words: Anticancer activity against human HT-29 cells xenografted in athymic nude mouse assessed as median time to end point at 20 mg/kg, ip bid for 29 days. The data set is classed as functional. The following applies: route intraperitoneal. An outline of the steps: as §3
In data set [12] the test system is HT-29. As to the kind of experiment: Anticancer activity against human HT-29 cells xenografted in athymic nude mouse assessed as median time to end point at 20 mg/kg, iv bid for 29 days. The data set is classed as functional. The method in brief: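 Male athymic nude mice bearing HT-29 human colorectal adenocarcinoma xenografts. Drug dosed i.v./i.p. at 20 mg/kg twice daily (bid) to end of study. A vehicle-treated group served as control. The read-out was median time to endpoint (TTE) per group, with maximum group body weight loss and treatment-related deaths tracked. Significance was judged at P < 0.05.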

What is called GI50 is the concentration that inhibits growth by half. A higher GI50 goes with lower sensitivity of the cells. With `COc1ccc2c3c(c4cc(OC)c(OC)cc4c2c1)C[C@H]1CCCN1C3` [(-)-ANTOFINE], the outcome in [1], in [3], in data set [4] and in data set [5] was Active. Also, the Activity entry was “tde” in data set [2] and “Dose-dependent effect” in data set [6]. The GI50 was 25 nM in the data set on DU-145, 22 nM in the data set on A549 and 36 nM in the data set on KB.

As to `COc1ccc2c3c(c4cc(OC)c(OC)cc4c2c1)C[C@@H]1CCN(CC(C)C)CN1C3`, the GI50 was found to be 7320 nM in [7], 1660 nM in the data set on DU-145, 5110 nM with A549 and 1450 nM with KB.

On to `COc1ccc2c3c(c4cc(OC)c(OC)cc4c2c1)C[C@H]1CCCCCN1C3`, for which the result in data set [1], in [3], in [4] and in data set [5] was inactive. This molecule also returned a GI50 with KB of 102 nM.

In the case of `COc1ccc2c3c(c4cc(OC)c(OC)cc4c2c1)C[C@@H]1CCN(CCO)CN1C3`, the GI50 in [7] is more than 20000 nM; with DU-145 it was 1460 nM; in the data set with A549, 2480 nM; in the data set on KB it was 2220 nM.

`COc1ccc2c3c(c4cc(OC)c(OC)cc4c2c1)C[C@H]1COCCN1C3`: the mortality in data set [8] is 1.1%; in [9], 7.2%. For the same molecule, the GI50 in the data set with HCT-8 was determined as 9 nM; with HUVEC it was 320 nM; in the data set with DU-145, 67 nM; in the data set on A549 it was 23 nM; in the data set with KB it was 37 nM. In addition, the outcome in [1], in [3], in data set [4] and in data set [5] was inactive. The Time is 21.3 days in the data set with HT-29 [10], 20.9 days in the data set on HT-29 [11] and 20.9 days with HT-29 [12].
